Data as given in ChEMBL document CHEMBL1157267, “Polyphenolic constituents of Actaea racemosa” (J Nat Prod, 2006).

Key:
Type in all cases: functional
[1] = test system: Radical scavenging activity; test: Antioxidant activity assessed as DPPH free radical scavenging activity
Method in brief: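 DPPH free-radical scavenging assay run on purified isolates with 400 µM DPPH. IC50 (µM) reported as the concentration giving half-maximal radical scavenging.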

[2] = test system: MCF7; test: Stimulation of cell proliferation in human MCF7 cells assessed as cell viability at 10 uM after 4 days relative to control
Method in brief: (§1)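 MCF-7 cells grown in DMEM with 10% FBS at 37 °C and 5% CO2. Before seeding they were passaged at least twice in phenol red-free DMEM with 2 mM L-glutamine and 5% charcoal-stripped serum, then washed twice with PBS. Cells were seeded at 2 × 10^4 per well, allowed 24 h to attach, then given fresh medium with compound. After 4 days attached viable cells were Coulter-counted relative to untreated cells.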

[3] = test system: MCF7; test: Cytotoxicity against human MCF7 cells at 30 uM; details: read-out: GI; method in brief: as §1
[4] = test system: MCF7; test: Stimulation of cell proliferation in human MCF7 cells assessed as cell viability at 3.7 nM after 4 days relative to control; method in brief: as §1
[5] = test system: MCF7; test: Stimulation of cell proliferation in human MCF7 cells assessed as cell viability at 16.8 uM after 4 days relative to control; method in brief: as §1
[6] = test system: MCF7; test: Stimulation of cell proliferation in human MCF7 cells assessed as cell viability at 14 uM after 4 days relative to control; method in brief: as §1

COc1ccc(/C=C/C(=O)O[C@H](C(=O)O)[C@](O)(Cc2ccc(O)c(O)c2)C(=O)O)cc1OC [CIMICIFUGIC ACID G]
IC50 [1]: 37 µM
fold change (FC) [2]: 1.14
inhibition of growth at 30 µM [3]: 32%

C[C@]12CC[C@@H]3c4ccc(O)cc4CC[C@H]3[C@@H]1CC[C@@H]2O [ESTRADIOL]
fold change (FC) [4]: 3.6

O=C1OC[C@H](Cc2cccc(O)c2)[C@H]1Cc1cccc(O)c1 [ENTEROLACTONE]
fold change (FC) [5]: 1.84

O=C(/C=C/c1ccc(O)c(O)c1)O[C@H](C(=O)O)[C@](O)(Cc1ccc(O)c(O)c1)C(=O)O [FUKINOLIC ACID]
IC50 [1]: 23 µM

O=C(O)c1cc(O)c(O)c(O)c1 [GALLIC ACID]
IC50 [1]: 29.9 µM

COc1ccc(/C=C/C(=O)O[C@H](C(=O)O)[C@](O)(Cc2ccc(O)c(O)c2)C(=O)O)cc1O [CIMICIFUGIC ACID B]
IC50 [1]: 21 µM

O=C1OCC(O)(C(=O)c2ccc(O)c(O)c2)/C1=C\c1ccc(O)c(O)c1 (stereo unspecified) [ACTAEALACTONE]
IC50 [1]: 26 µM
fold change (FC) [6]: 1.24

COc1cc(/C=C/C(=O)O[C@H](C(=O)O)[C@](O)(Cc2ccc(O)c(O)c2)C(=O)O)ccc1O [CIMICIFUGIC ACID A]
IC50 [1]: 12 µM
